A short description of assay [1]: Calcium mobilization in saponin permeabilised SH-SY5Y neuroblastoma cells at a pH of 6.8. The following applies: Homo sapiens. It is filed as functional, cell-based. In short, it runs like this:
(§1)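 SH-SY5Y cells were preloaded with 45Ca2+ and permeabilized with saponin. Release from Ins(1,4,5)P3-sensitive stores was measured in cytosolic-like buffer at pH 6.8, 7.2 or 7.6, at 20–22 °C. Release was normalized to 100% using 30 μM Ins(1,4,5)P3 as an internal standard in each experiment. EC50 from curve fitting, mean ± sem, n = 4.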
Background: Calcium assays in cells follow changes in intracellular calcium, usually with a dye or a luminescent sensor.

A short description of assay [2]: Calcium mobilization in saponin permeabilised SH-SY5Y neuroblastoma cells at a pH of 7.6. The settings on record: Homo sapiens. It is filed as functional, cell-based. Summed up:
as §1

Assay [3] can be described thus: Calcium mobilization in saponin permeabilised SH-SY5Y neuroblastoma cells at a pH of 7.2. It is filed as functional, cell-based. The following applies: Homo sapiens. Summed up:
as §1

Assay [4] deals with T1, Type 1 InsP3 receptor isoform S2 (Sus scrofa, UniProt P79248). The assay can be described thus: Binding affinity against IP3 receptor in pig cerebellar membranes at a pH of 6.8 using [3H]Ins(1,4,5)P3 as the radioligand. It is filed as cell membranes, Cerebellum, Membrane. Summed up: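 [3H]Ins(1,4,5)P3 displacement using pig cerebellar P2 membranes, assayed at pH 6.8. Buffer: 25 mM Tris/maleate, 5 mM NaHCO3, 1 mM EDTA, 0.25 mM DTT. Increasing ligand concentrations were incubated with 1.5 nM radioligand and about 70 μg membrane protein for 30 min at 4 °C. Bound ligand was separated by centrifugation. Nonspecific binding was taken with 10 μM Ins(1,4,5)P3. IC50 from curve fitting, mean ± sem, n = 3.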

Assay [5] has as its target T1, Type 1 InsP3 receptor isoform S2. Briefly: Binding affinity against IP3 receptor in pig cerebellar membranes at a pH of 7.6 using [3H]Ins(1,4,5)P3 as the radioligand. It is filed as cell membranes, Cerebellum, Membrane. Summed up:
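[3H]Ins(1,4,5)P3 displacement using pig cerebellar P2 membranes, assayed at pH 7.6. Buffer: 25 mM Tris/maleate, 5 mM NaHCO3, 1 mM EDTA, 0.25 mM DTT. Increasing ligand concentrations were incubated with 1.5 nM radioligand and about 50 μg membrane protein for 30 min at 4 °C. Bound ligand was separated by centrifugation. Nonspecific binding was taken with 10 μM Ins(1,4,5)P3. IC50 from curve fitting, mean ± sem, n = 3.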

T1 sequence (P79248 whole entry, canonical isoform): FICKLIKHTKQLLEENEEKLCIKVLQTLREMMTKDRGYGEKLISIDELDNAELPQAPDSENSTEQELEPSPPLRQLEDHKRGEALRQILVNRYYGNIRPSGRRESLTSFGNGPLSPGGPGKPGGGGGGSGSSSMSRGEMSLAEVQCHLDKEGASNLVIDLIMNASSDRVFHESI

One may read the EC50 as the midpoint of the concentration-response curve. The IC50 is the concentration needed to halve the response being measured. Take `NC1C(O)C(OP(=O)(O)O)C(O)C(OP(=O)(O)O)C1OP(=O)(O)O` (stereo unspecified): the figures for the EC50 in assay [1], in assay [2] and in assay [3] were 3680 nM, 1490 nM and 1070 nM, respectively. Also, the results for the IC50 in assay [4] and in assay [5] were 9110 nM and 5650 nM, respectively.
Consider `OC1C(OP(O)(O)=S)C(O)C(OP(O)(O)=S)C(OP(O)(O)=S)C1OP(O)(O)=S` (stereo unspecified), for which the EC50 in assay [1] turned out to be 5320 nM.
With `OC1C(O)C(OP(O)(O)=S)C(OP(O)(O)=S)C(O)C1OP(O)(O)=S` (stereo unspecified), the concentration giving a half-maximal response (EC50) was found to be 255 nM in assay [1], 107 nM in assay [2] and 52 nM in assay [3]. Further, the IC50 in assay [4] amounted to 78 nM; in assay [5] it was 61 nM.

Values taken from ChEMBL document CHEMBL1127677, “The novel Ins(1,4,5)P3 analogue 3-amino-3-deoxy-Ins(1,4,5)P3: a pH-dependent Ins(1,4,5)P3 receptor partial agonist in SH-SY5Y neuroblastoma cells” (J Med Chem, 1994).
